ChEMBL document CHEMBL5252566, “Antioxidant mechanisms and products of four 4',5,7-trihydroxyflavonoids with different structural types” (RSC Med Chem, 2023)

How the values were obtained:
Type in all cases: functional
[1] = Antioxidant activity assessed as DPPH radical scavenging activity incubated for 30 mins under dark condition by microplate reader analysis
Procedure, shortened: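 The radical solution is made from […] methanol solution and mixed with sample dissolved in methanol (ultrasonication at 40 °C). Incubation is 30 min dark at room temperature with read-out at A519. % scavenging vs no-sample blank; IC50 (final concentration giving 50% scavenging) from dose–response curve by linear regression, mean ± SD (n = 3).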

[2] = Antioxidant activity assessed as ABTS radical cation scavenging activity incubated for 10 mins under dark condition by microplate reader analysis
Procedure, shortened: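 ABTS˙+ is generated from 7.4 mM (NH4)2ABTS and 2.6 mM K2S2O8 solutions mixed 1:1 and kept dark at 27 °C for 12 h. It is diluted about 1:20 with water, then mixed with methanolic samples for 10 min dark at 27 °C and read at A734. % scavenging vs no-sample blank; IC50 from dose–response curve by linear regression, mean ± SD (n = 3).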

[3] = Antioxidant activity assessed as oxygen scavenging activity measured every 30 sec for 5 min by UV-vis spectrophotometer analysis
Procedure, shortened: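 Superoxide generation uses pyrogallol autoxidation: sample plus pyrogallol (60 mM stock in 1 mM HCl) in 0.05 M Tris-HCl, pH 7.4. A325 is recorded every 30 s for 5 min. Scavenging comes from the absorbance increase over 5 min relative to no-sample control; IC50 from dose–response curve, mean ± SD (n = 3).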

HT-22 [4] = assay: Antioxidant activity in mouse HT-22 cells assessed as OH scavenging activity by chromogenic analysis; parameters: concentration or dose not given beside the values
HT-22 [5] = assay: Antioxidant activity in mouse HT-22 cells assessed as OH scavenging activity measured for 24 hrs by CCK-8 analysis
Procedure, shortened: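 HT22 cells are grown in DMEM/10% FBS at 37 °C, 5% CO2, seeded at 1 × 10^4 per well and left to adhere for 24 h. They are pretreated with sample at 50 μM final for 24 h (model group: medium), then exposed to Fenton reagent (200 μM H2O2 + 200 μM FeCl2) for 24 h. Medium is removed and CCK-8 added for 2 h; survival from A450, five wells per sample.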

Structure (SMILES) | IC50 [1] | IC50 [2] | IC50 [3] | Activity (HT-22 [4]) | Activity (HT-22 [5])
O=c1cc(-c2ccc(O)cc2)oc2cc(O)cc(O)c12 [APIGENIN] | 2760 µM | 18.2 µM | 68.9 µM | 33.26% | 73.32%
O=C1O[C@H]([C@@H](O)CO)C(O)=C1O [ASCORBIC ACID] |  |  |  | 84.27% | 
O=c1c(-c2ccc(O)cc2)coc2cc(O)cc(O)c12 [GENISTEIN] | 1230 µM | 10.2 µM | 88.8 µM | 36.39% | 68.54%
O=c1c(O)c(-c2ccc(O)cc2)oc2cc(O)cc(O)c12 [KAEMPFEROL] | 15.5 µM | 4.73 µM | 81.6 µM | 74.46% | 69.4%
O=C1C[C@@H](c2ccc(O)cc2)Oc2cc(O)cc(O)c21 [NARINGENIN] | 1730 µM | 13 µM | 24.2 µM | 33.85% | 80.65%
Cc1c(C)c2c(c(C)c1O)CCC(C)(C(=O)O)O2 (centres undefined) [TROLOX] | 19.8 µM | 10.3 µM | 963 µM |  | 
